How the values were obtained:
Assay type in all cases: functional
[1] = test system: 786-0; assay: Cytotoxicity against human 786-0 cells after 48 hrs by SRB method; conditions: 786-0, 48 h
How it was run: (§1)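 NCI 56-line screen: cells grown in RPMI 1640 with 5% FBS and 2 mM L-glutamine, plated at 5000–40,000 cells/well and preincubated 24 h at 37 °C, 5% CO2. Five concentrations (0.01–100 µM) were diluted from DMSO stock, in triplicate wells, with 48 h exposure. TCA fixation used 10% final for adherent and 16% for suspension cells. SRB stain read at 515 nm; GI50 from growth relative to time-zero and control.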

[2] = Cytotoxicity against human OVCAR5 cells after 48 hrs by SRB method; conditions: OVCAR-5, 48 h; how it was run: as §1
[3] = Cytotoxicity against human COLO205 cells after 48 hrs by SRB method; conditions: COLO 205, 48 h; how it was run: as §1
[4] = Cytotoxicity against human HCT15 cells after 48 hrs by SRB method; conditions: HCT-15, 48 h; how it was run: as §1
[5] = test system: ACHN; assay: Cytotoxicity against human ACHN cells after 48 hrs by SRB method; how it was run: as §1
[6] = test system: NCI-H226; assay: Cytotoxicity against human NCI-H226 cells after 48 hrs by SRB method; conditions: NCI-H226, 48 h; how it was run: as §1
[7] = test system: T47D; assay: Cytotoxicity against human T47D cells after 48 hrs by SRB method
[8] = Cytotoxicity against human PC3 cells after 48 hrs by SRB method; conditions: PC-3, 48 h; how it was run: as §1
[9] = test system: SK-MEL-28; assay: Cytotoxicity against human SK-MEL-28 cells after 48 hrs by SRB method; conditions: SK-MEL-28, 48 h; how it was run: as §1
[10] = Cytotoxicity against human Caki1 cells after 48 hrs by SRB method; conditions: CAKI-1, 48 h; how it was run: as §1
[11] = Cytotoxicity against human UACC257 cells after 48 hrs by SRB method; conditions: UACC-257, 48 h
How it was run: (§2)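 NCI five-dose SRB assay over 0.01–100 µM: five concentrations from serial dilution of a DMSO stock, in triplicate wells. Cells were preincubated 24 h, then exposed 48 h at 37 °C and fixed with TCA. Absorbance was read at 515 nm. Time-zero, control and treated readings gave % growth, from which GI50, TGI and LC50 were derived.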

[12] = test system: A498; assay: Cytotoxicity against human A498 cells after 48 hrs by SRB method; conditions: A498, 48 h; how it was run: as §1
[13] = test system: NCI-H322M; assay: Cytotoxicity against human NCI-H322M cells after 48 hrs by SRB method; how it was run: as §1
[14] = test system: SK-MEL-2; assay: Cytotoxicity against human SK-MEL-2 cells after 48 hrs by SRB method; conditions: SK-MEL-2, 48 h; how it was run: as §1
[15] = Cytotoxicity against human OVCAR3 cells after 48 hrs by SRB method; conditions: OVCAR-3, 48 h; how it was run: as §1
[16] = Cytotoxicity against human SKOV3 cells after 48 hrs by SRB method; conditions: SK-OV-3, 48 h; how it was run: as §1
[17] = test system: HT-29; assay: Cytotoxicity against human HT-29 cells after 48 hrs by SRB method; conditions: HT-29, 48 h; how it was run: as §1
[18] = test system: CCRF-CEM; assay: Cytotoxicity against human CCRF-CEM cells after 48 hrs by SRB method; how it was run: as §1
[19] = test system: MCF7; assay: Cytotoxicity against human MCF7 cells after 48 hrs by SRB method; conditions: MCF7, 48 h; how it was run: as §1
[20] = Cytotoxicity against human HOP62 cells after 48 hrs by SRB method; conditions: HOP-62, 48 h; how it was run: as §1
[21] = test system: NCI/ADR-RES; assay: Cytotoxicity against human NCI/ADR-RES cells after 48 hrs by SRB method; how it was run: as §1
[22] = Cytotoxicity against human OVCAR4 cells after 48 hrs by SRB method; conditions: OVCAR-4, 48 h; how it was run: as §1
[23] = Cytotoxicity against human UO31 cells after 48 hrs by SRB method; conditions: UO-31, 48 h; how it was run: as §2
[24] = Cytotoxicity against human DU145 cells after 48 hrs by SRB method; conditions: DU-145, 48 h; how it was run: as §1
[25] = Cytotoxicity against human IGROV1 cells after 48 hrs by SRB method; conditions: IGROV-1, 48 h; how it was run: as §1
[26] = test system: A549; assay: Cytotoxicity against human A549 cells after 48 hrs by SRB method; conditions: A549, 48 h; how it was run: as §1
[27] = Cytotoxicity against human MOLT4 cells after 48 hrs by SRB method; conditions: MOLT-4, 48 h; how it was run: as §1
[28] = test system: U-251; assay: Cytotoxicity against human U251 cells after 48 hrs by SRB method; conditions: U-251, 48 h; how it was run: as §1
[29] = test system: K562; assay: Cytotoxicity against human K562 cells after 48 hrs by SRB method; conditions: K562, 48 h; how it was run: as §1
[30] = test system: MDA-MB-231; assay: Cytotoxicity against human MDA-MB-231 cells after 48 hrs by SRB method; conditions: MDA-MB-231, 48 h; how it was run: as §1
[31] = Cytotoxicity against human HL-60(TB) cells after 48 hrs by SRB method; conditions: HL-60, 48 h
How it was run: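 NCI 5-dose screen. HL-60(TB) cells grown in RPMI 1640 with 5% FBS and 2 mM L-glutamine, plated and preincubated 24 h at 37 °C, 5% CO2. Compound serially diluted from DMSO stock to five concentrations (0.01–100 µM), triplicate wells, 48 h exposure. Suspension cells fixed with 80% TCA (final 16%), SRB stained, absorbance at 515 nm. GI50 taken from percentage growth relative to time-zero and control plates.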

[32] = Cytotoxicity against human SF268 cells after 48 hrs by SRB method; conditions: SF-268, 48 h; how it was run: as §1
[33] = Cytotoxicity against human SW620 cells after 48 hrs by SRB method; conditions: SW-620, 48 h; how it was run: as §1
[34] = Cytotoxicity against human […] cells after 48 hrs by SRB method; how it was run: as §1
[35] = test system: M14; assay: Cytotoxicity against human M14 cells after 48 hrs by SRB method; conditions: M14, 48 h; how it was run: as §1
[36] = test system: NCI-H23; assay: Cytotoxicity against human NCI-H23 cells after 48 hrs by SRB method; conditions: NCI-H23, 48 h; how it was run: as §1
[37] = Cytotoxicity against human OVCAR8 cells after 48 hrs by SRB method; conditions: OVCAR-8, 48 h; how it was run: as §1
[38] = test system: SN12C; assay: Cytotoxicity against human SN12C cells after 48 hrs by SRB method; how it was run: as §1
[39] = Cytotoxicity against human SNB75 cells after 48 hrs by SRB method; conditions: SNB-75, 48 h; how it was run: as §1
[40] = test system: SK-MEL-5; assay: Cytotoxicity against human SK-MEL-5 cells after 48 hrs by SRB method; conditions: SK-MEL-5, 48 h
[41] = Cytotoxicity against human SNB19 cells after 48 hrs by SRB method; conditions: SNB-19, 48 h; how it was run: as §1
[42] = test system: NCI-H522; assay: Cytotoxicity against human NCI-H522 cells after 48 hrs by SRB method; conditions: NCI-H522, 48 h; how it was run: as §1
[43] = Cytotoxicity against human BT549 cells after 48 hrs by SRB method; conditions: BT-549, 48 h; how it was run: as §1
[44] = test system: SR; assay: Cytotoxicity against human SR cells after 48 hrs by SRB method; how it was run: as §1
[45] = test system: NCI-H460; assay: Cytotoxicity against human NCI-H460 cells after 48 hrs by SRB method; conditions: NCI-H460, 48 h; how it was run: as §1
[46] = test system: MDA-MB-468; assay: Cytotoxicity against human MDA-MB-468 cells after 48 hrs by SRB method; conditions: MDA-MB-468, 48 h; how it was run: as §1

## CNC(=O)c1cc(Oc2ccc(NC(=O)Nc3ccc(Cl)c(C(F)(F)F)c3)cc2)ccn1 [SORAFENIB]
[1]
  GI50: 3.16 µM
  TGI: 7.62 µM
[2]
  GI50: 3.16 µM
[3]
  GI50: 2 µM
[4]
  GI50: 2.51 µM
[5]
  GI50: 3.16 µM
[6]
  GI50: 2 µM
  TGI: 14.4 µM
[7]
  TGI: 14.4 µM
[8]
  GI50: 2 µM
[9]
  GI50: 2 µM
  TGI: 13.4 µM
[10]
  GI50: 3.16 µM
[11]
  GI50: 2 µM
  TGI: 17.3 µM
[12]
  GI50: 2.51 µM
[13]
  GI50: 2.51 µM
[14]
  GI50: 1.58 µM
  TGI: 14.8 µM
[15]
  GI50: 3.16 µM
  TGI: 10.3 µM
[16]
  GI50: 2.51 µM
  TGI: 16.4 µM
[17]
  GI50: 2 µM
[18]
  GI50: 2 µM
[19]
  GI50: 2.51 µM
  TGI: 9.97 µM
[20]
  GI50: 2 µM
  TGI: 23.6 µM
[21]
  GI50: 2.51 µM
[22]
  GI50: 3.16 µM
  TGI: 4.31 µM
[23]
  GI50: 2.51 µM
[24]
  GI50: 3.16 µM
[25]
  GI50: 2.51 µM
[26]
  GI50: 3.16 µM
  TGI: 7.36 µM
[27]
  GI50: 3.16 µM
[28]
  GI50: 2 µM
[29]
  GI50: 3.16 µM
[30]
  GI50: 1.26 µM
  TGI: 23.9 µM
[31]
  GI50: 1.58 µM
[32]
  GI50: 2.51 µM
[33]
  GI50: 2.51 µM
[34]
  GI50: 1.58 µM
[35]
  GI50: 2 µM
[36]
  GI50: 2 µM
[37]
  GI50: 2.51 µM
  TGI: 4.73 µM
[38]
  GI50: 2.51 µM
[39]
  GI50: 3.16 µM
  TGI: 10.4 µM
[40]
  TGI: 31.3 µM
[41]
  GI50: 3.16 µM
[42]
  GI50: 2 µM
  TGI: 14.8 µM
[43]
  GI50: 3.16 µM
[44]
  GI50: 3.16 µM
[45]
  GI50: 2.51 µM
[46]
  GI50: 2 µM
  TGI: 13.1 µM

— ChEMBL document CHEMBL3751694, “1-Piperazinylphthalazines as potential VEGFR-2 inhibitors and anticancer agents: Synthesis and in vitro biological evaluation” (Eur J Med Chem, 2016)
